ChEMBL document CHEMBL4152188, “Design, synthesis and biological evaluation of C(4) substituted monobactams as antibacterial agents against multidrug-resistant Gram-negative bacteria” (Eur J Med Chem, 2018)

Columns and labels:
Assay type in all cases: functional
[1] = test system: Escherichia coli; assay: Antibacterial activity against extended-spectrum beta-lactamase producing Escherichia coli isolate 212648 after 18 hrs by CLSI broth microdilution method; conditions: isolate 212648, 18 h
[2] = test system: Escherichia coli; assay: Selectivity index, ratio of MIC for against extended-spectrum beta-lactamase producing Escherichia coli isolate 208687 to MIC for extended-spectrum beta-lactamase producing Escherichia coli isolate 208687 in presence of BPL
[3] = test system: Escherichia coli; assay: Antibacterial activity against Escherichia coli isolate 210737 after 18 hrs by CLSI broth microdilution method; conditions: isolate 210737, 18 h
[4] = test system: Escherichia coli; assay: Antibacterial activity against extended-spectrum beta-lactamase producing Escherichia coli isolate 208687 after 18 hrs by CLSI broth microdilution method; conditions: isolate 208687, 18 h
[5] = test system: Escherichia coli; assay: Antibacterial activity against extended-spectrum beta-lactamase producing Escherichia coli isolate 208687 after 18 hrs in presence of BPL by CLSI broth microdilution method; conditions: isolate 208687, 18 h
Procedure, shortened: (§1)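 CLSI broth microdilution against clinical isolates (ESBL E. coli, KPC-2 MDR K. pneumoniae, IMP-4 MDR P. aeruginosa; five per species). Iron limitation: Mueller-Hinton broth supplemented with 16 mg/liter 2,2'-bipyridyl to complex iron and induce iron uptake systems. Read-out: MIC.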

[6] = test system: Escherichia coli; assay: Antibacterial activity against Escherichia coli isolate 210737 after 18 hrs in presence of BPL by CLSI broth microdilution method; conditions: isolate 210737, 18 h; procedure, shortened: as §1
[7] = test system: Escherichia coli; assay: Selectivity index, ratio of MIC for against Escherichia coli isolate 210737 to MIC for Escherichia coli isolate 210737 in presence of BPL
[8] = test system: Escherichia coli; assay: Antibacterial activity against extended-spectrum beta-lactamase producing Escherichia coli isolate 212648 after 18 hrs in presence of BPL by CLSI broth microdilution method; conditions: isolate 212648, 18 h; procedure, shortened: as §1
[9] = test system: Escherichia coli; assay: Selectivity index, ratio of MIC for against extended-spectrum beta-lactamase producing Escherichia coli isolate 212648 to MIC for extended-spectrum beta-lactamase producing Escherichia coli isolate 212648 in presence of BPL
[10] = test system: Escherichia coli; assay: Antibacterial activity against extended-spectrum beta-lactamase producing Escherichia coli isolate 209285 after 18 hrs by CLSI broth microdilution method; conditions: isolate 209285, 18 h
[11] = test system: Escherichia coli; assay: Antibacterial activity against extended-spectrum beta-lactamase producing Escherichia coli isolate 209285 after 18 hrs in presence of BPL by CLSI broth microdilution method; conditions: isolate 209285, 18 h; procedure, shortened: as §1
[12] = test system: Escherichia coli; assay: Selectivity index, ratio of MIC for against extended-spectrum beta-lactamase producing Escherichia coli isolate 209285 to MIC for extended-spectrum beta-lactamase producing Escherichia coli isolate 209285 in presence of BPL
[13] = test system: Escherichia coli; assay: Antibacterial activity against extended-spectrum beta-lactamase producing Escherichia coli isolate 106342 after 18 hrs by CLSI broth microdilution method; conditions: isolate 106342, 18 h
[14] = test system: Escherichia coli; assay: Antibacterial activity against extended-spectrum beta-lactamase producing Escherichia coli isolate 106342 after 18 hrs in presence of BPL by CLSI broth microdilution method; conditions: isolate 106342, 18 h; procedure, shortened: as §1
[15] = test system: Escherichia coli; assay: Selectivity index, ratio of MIC for against extended-spectrum beta-lactamase producing Escherichia coli isolate 106342 to MIC for extended-spectrum beta-lactamase producing Escherichia coli isolate 106342 in presence of BPL
[16] = test system: Klebsiella pneumoniae; assay: Antibacterial activity against KPC-2 producing Klebsiella pneumoniae isolate 212423 after 18 hrs by CLSI broth microdilution method; conditions: isolate 212423, 18 h
[17] = test system: Klebsiella pneumoniae; assay: Antibacterial activity against KPC-2 producing Klebsiella pneumoniae isolate 212423 after 18 hrs in presence of BPL by CLSI broth microdilution method; conditions: isolate 212423, 18 h; procedure, shortened: as §1
[18] = test system: Klebsiella pneumoniae; assay: Selectivity index, ratio of MIC for against KPC-2 producing Klebsiella pneumoniae isolate 212423 to MIC for against KPC-2 producing Klebsiella pneumoniae isolate 212423 in presence of BPL
[19] = test system: Klebsiella pneumoniae; assay: Antibacterial activity against KPC-2 producing Klebsiella pneumoniae isolate 209632 after 18 hrs by CLSI broth microdilution method; conditions: isolate 209632, 18 h
[20] = test system: Klebsiella pneumoniae; assay: Antibacterial activity against KPC-2 producing Klebsiella pneumoniae isolate 209632 after 18 hrs in presence of BPL by CLSI broth microdilution method; conditions: isolate 209632, 18 h; procedure, shortened: as §1
[21] = test system: Klebsiella pneumoniae; assay: Selectivity index, ratio of MIC for against KPC-2 producing Klebsiella pneumoniae isolate 209632 to MIC for against KPC-2 producing Klebsiella pneumoniae isolate 209632 in presence of BPL
[22] = test system: Klebsiella pneumoniae; assay: Antibacterial activity against KPC-2 producing Klebsiella pneumoniae isolate 209735 after 18 hrs by CLSI broth microdilution method; conditions: isolate 209735, 18 h
[23] = test system: Klebsiella pneumoniae; assay: Antibacterial activity against KPC-2 producing Klebsiella pneumoniae isolate 209735 after 18 hrs in presence of BPL by CLSI broth microdilution method; conditions: isolate 209735, 18 h; procedure, shortened: as §1
[24] = test system: Klebsiella pneumoniae; assay: Selectivity index, ratio of MIC for against KPC-2 producing Klebsiella pneumoniae isolate 209735 to MIC for against KPC-2 producing Klebsiella pneumoniae isolate 209735 in presence of BPL
[25] = test system: Klebsiella pneumoniae; assay: Antibacterial activity against KPC-2 producing Klebsiella pneumoniae isolate 212232 after 18 hrs by CLSI broth microdilution method; conditions: isolate 212232, 18 h
[26] = test system: Klebsiella pneumoniae; assay: Antibacterial activity against KPC-2 producing Klebsiella pneumoniae isolate 212232 after 18 hrs in presence of BPL by CLSI broth microdilution method; conditions: isolate 212232, 18 h; procedure, shortened: as §1
[27] = test system: Klebsiella pneumoniae; assay: Selectivity index, ratio of MIC for against KPC-2 producing Klebsiella pneumoniae isolate 212232 to MIC for against KPC-2 producing Klebsiella pneumoniae isolate 212232 in presence of BPL
[28] = test system: Klebsiella pneumoniae; assay: Antibacterial activity against KPC-2 producing Klebsiella pneumoniae isolate 212229 after 18 hrs by CLSI broth microdilution method; conditions: isolate 212229, 18 h
[29] = test system: Klebsiella pneumoniae; assay: Antibacterial activity against KPC-2 producing Klebsiella pneumoniae isolate 212229 after 18 hrs in presence of BPL by CLSI broth microdilution method; conditions: isolate 212229, 18 h; procedure, shortened: as §1
[30] = test system: Klebsiella pneumoniae; assay: Selectivity index, ratio of MIC for against KPC-2 producing Klebsiella pneumoniae isolate 212229 to MIC for against KPC-2 producing Klebsiella pneumoniae isolate 212229 in presence of BPL
[31] = test system: Pseudomonas aeruginosa; assay: Antibacterial activity against IMP-4 producing Pseudomonas aeruginosa isolate 212886 after 18 hrs by CLSI broth microdilution method; conditions: isolate 212886, 18 h
[32] = test system: Pseudomonas aeruginosa; assay: Antibacterial activity against IMP-4 producing Pseudomonas aeruginosa isolate 212886 after 18 hrs in presence of BPL by CLSI broth microdilution method; conditions: isolate 212886, 18 h; procedure, shortened: as §1
[33] = test system: Pseudomonas aeruginosa; assay: Selectivity index, ratio of MIC for against IMP-4 producing Pseudomonas aeruginosa isolate 212886 to MIC for against IMP-4 producing Pseudomonas aeruginosa isolate 212886 in presence of BPL
[34] = test system: Pseudomonas aeruginosa; assay: Antibacterial activity against IMP-4 producing Pseudomonas aeruginosa isolate 209471 after 18 hrs by CLSI broth microdilution method; conditions: isolate 209471, 18 h
[35] = test system: Pseudomonas aeruginosa; assay: Antibacterial activity against IMP-4 producing Pseudomonas aeruginosa isolate 209471 after 18 hrs in presence of BPL by CLSI broth microdilution method; conditions: isolate 209471, 18 h; procedure, shortened: as §1
[36] = test system: Pseudomonas aeruginosa; assay: Selectivity index, ratio of MIC for against IMP-4 producing Pseudomonas aeruginosa isolate 209471 to MIC for against IMP-4 producing Pseudomonas aeruginosa isolate 209471 in presence of BPL
[37] = test system: Pseudomonas aeruginosa; assay: Antibacterial activity against IMP-4 producing Pseudomonas aeruginosa isolate 208247 after 18 hrs by CLSI broth microdilution method; conditions: isolate 208247, 18 h
[38] = test system: Pseudomonas aeruginosa; assay: Antibacterial activity against IMP-4 producing Pseudomonas aeruginosa isolate 208247 after 18 hrs in presence of BPL by CLSI broth microdilution method; conditions: isolate 208247, 18 h; procedure, shortened: as §1
[39] = test system: Pseudomonas aeruginosa; assay: Selectivity index, ratio of MIC for against IMP-4 producing Pseudomonas aeruginosa isolate 208247 to MIC for against IMP-4 producing Pseudomonas aeruginosa isolate 208247 in presence of BPL
[40] = test system: Pseudomonas aeruginosa; assay: Antibacterial activity against IMP-4 producing Pseudomonas aeruginosa isolate 209321 after 18 hrs by CLSI broth microdilution method; conditions: isolate 209321, 18 h
[41] = test system: Pseudomonas aeruginosa; assay: Antibacterial activity against IMP-4 producing Pseudomonas aeruginosa isolate 209321 after 18 hrs in presence of BPL by CLSI broth microdilution method; conditions: isolate 209321, 18 h; procedure, shortened: as §1
[42] = test system: Pseudomonas aeruginosa; assay: Antibacterial activity against IMP-4 producing Pseudomonas aeruginosa isolate 207272 after 18 hrs by CLSI broth microdilution method; conditions: isolate 207272, 18 h
[43] = test system: Pseudomonas aeruginosa; assay: Antibacterial activity against IMP-4 producing Pseudomonas aeruginosa isolate 207272 after 18 hrs in presence of BPL by CLSI broth microdilution method; conditions: isolate 207272, 18 h; procedure, shortened: as §1
[44] = test system: Pseudomonas aeruginosa; assay: Selectivity index, ratio of MIC for against IMP-4 producing Pseudomonas aeruginosa isolate 207272 to MIC for against IMP-4 producing Pseudomonas aeruginosa isolate 207272 in presence of BPL

CC(C)C(O/N=C(\C(=O)N[C@@H]1C(=O)N(S(=O)(=O)O)[C@@H]1CSc1nc(=O)c(O)nn1C)c1csc(N)n1)c1cc(=O)c(O)cn1O (some centres undefined)
1: Selectivity Index [12] | Selectivity Index [36] | Selectivity Index [39] | Selectivity Index [44]
4: Selectivity Index [2] | Selectivity Index [9] | Selectivity Index [30]
8: Selectivity Index [27]
2 µg/mL: MIC [3] | MIC [14] | MIC [17] | MIC [19] | MIC [23] | MIC [25]
32 µg/mL: MIC [32]
64 µg/mL: MIC [34] | MIC [35] | MIC [37] | MIC [38] | MIC [42] | MIC [43]
>2: Selectivity Index [33]
4 µg/mL: MIC [1] | MIC [4] | MIC [10] | MIC [11] | MIC [13] | MIC [16] | MIC [22] | MIC [28]
2: Selectivity Index [7] | Selectivity Index [15] | Selectivity Index [18] | Selectivity Index [21] | Selectivity Index [24]
0.25 µg/mL: MIC [26]
> 64 µg/mL: MIC [31] | MIC [40] | MIC [41]
1 µg/mL: MIC [5] | MIC [6] | MIC [8] | MIC [20] | MIC [29]
